Here are results for 22 compounds from ChEMBL document CHEMBL1926538, “3,5-Disubstituted-thiazolidine-2,4-dione analogs as anticancer agents: design, synthesis and biological characterization” (Eur J Med Chem, 2012).

Test [1] relates to U-937. Description: Growth inhibition of human U937 cells after 24 hrs by MTS assay. Particulars: U-937, 24 h. In kind it is functional, cell-based. A digest of the protocol:
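Cells in RPMI 1640 with 10% heat-inactivated FBS, seeded 2 × 10⁴ cells/well and exposed 24 h. MTS reagent added, then 1 h further incubation at 37 °C, 5% CO₂. Formazan absorbance read at 490 nm. Viability expressed as percentage of untreated controls.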
For orientation: Tetrazolium dyes change colour on reduction, which living cells bring about.

Test [2] relates to U-937. Description: Inhibition of PI3K-mediated Akt phosphorylation in human U937 cells at 0.3 to 30 uM after 1 hr by Western blot analysis. In kind it is cell-based.
The target of test [3] is RAF proto-oncogene serine/threonine-protein kinase (Homo sapiens) (UniProt P04049). Kind of test: Inhibition of raf-mediated ERK phosphorylation in human U937 cells at 0.3 to 30 uM after 1 hr by Western blot analysis. In kind it is cell-based. The note with it: U-937. A digest of the protocol: (§1)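 Cells in RPMI 1640 with 10% heat-inactivated FBS, 37 °C, 5% CO2; treated in growing medium (DU145 24 h; U937 1 h at 5 × 10⁵/mL). Lysed by sonication in SDS sample buffer with protease inhibitors plus 1 mM orthovanadate and pyrophosphate, boiled 5 min. Blots blocked in 5% milk, primary antibodies 1:1000 overnight at 4 °C, HRP secondary 1:2000, chemiluminescence; α-tubulin loading control.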
On the technique in general: Immunoblotting shows a protein as a band on a membrane.

For test [4] the target is unchanged. Kind of test: Inhibition of raf-mediated MEK phosphorylation in human U937 cells at 0.3 to 30 uM after 1 hr by Western blot analysis. It counts as cell-based. The note with it: U-937. A digest of the protocol:
as §1

Test [5] deals with U-937. Kind of test: Growth inhibition of human U937 cells at 320 uM after 72 hrs by MTS assay. It counts as functional, cell-based. A digest of the protocol:
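U937 cells exposed 72 h, with or without AICA 320 µM, then MTS added. Absorbance read at 490 nm, expressed as percentage of untreated controls. Data are mean percentage viability, n = 6, error bars SEM.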

In test [6] the test system is U-937. Kind of test: Cell cycle arrest in human U937 cells assessed as decrease in S-phase population after 24 hrs by propidium iodide staining-based flow cytometric analysis in presence of MEK inhibitor PD184352. It counts as functional. A digest of the protocol: (§2)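 Cells cultured in RPMI 1640 with 10% FBS and treated 24 h at the indicated concentrations. Stained with propidium iodide for 4 h at 4 °C in the dark. Flow cytometry gave the percentage of cells in G₀/G₁, S, G₂/M and sub-G₁ phases.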
For orientation: Flow cytometry measures light scatter and fluorescence of single cells or particles in a stream.

Test [7] deals with U-937. Kind of test: Cell cycle arrest in human U937 cells assessed as accumulation at G2/M-phase after 24 hrs by propidium iodide staining-based flow cytometric analysis in presence of MEK inhibitor PD184352. In kind it is functional. A digest of the protocol: as §2

Calls of active or inactive are those of the source. The calls are words filed in the database; no cut-off is given here.

Chain of RAF proto-oncogene serine/threonine-protein kinase (Homo sapiens) (P04049 whole entry): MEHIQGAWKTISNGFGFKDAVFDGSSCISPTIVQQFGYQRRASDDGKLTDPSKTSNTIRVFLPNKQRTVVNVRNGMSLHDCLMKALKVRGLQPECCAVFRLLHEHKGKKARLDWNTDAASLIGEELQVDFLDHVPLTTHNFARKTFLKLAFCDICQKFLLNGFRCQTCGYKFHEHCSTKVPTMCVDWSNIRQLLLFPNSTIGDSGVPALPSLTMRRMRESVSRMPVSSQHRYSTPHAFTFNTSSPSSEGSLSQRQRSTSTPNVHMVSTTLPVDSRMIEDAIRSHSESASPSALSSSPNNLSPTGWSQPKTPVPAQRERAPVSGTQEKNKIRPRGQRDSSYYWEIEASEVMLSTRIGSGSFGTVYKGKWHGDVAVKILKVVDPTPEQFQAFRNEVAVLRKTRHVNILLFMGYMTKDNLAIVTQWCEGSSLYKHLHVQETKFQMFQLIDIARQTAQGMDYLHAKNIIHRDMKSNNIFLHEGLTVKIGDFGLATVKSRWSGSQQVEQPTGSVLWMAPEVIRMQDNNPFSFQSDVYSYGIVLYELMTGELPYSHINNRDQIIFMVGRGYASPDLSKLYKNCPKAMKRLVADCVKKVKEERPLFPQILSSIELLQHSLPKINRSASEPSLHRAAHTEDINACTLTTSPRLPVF

The compound `O=C(O)CN1C(=O)S/C(=C\CCc2ccccc2)C1=O` returned an IC50 in test [1] above 30 µM.

Regarding `NCCN1C(=O)S/C(=C\CCc2ccc(Cl)cc2)C1=O`, it took 21.2 µM to reach half-maximal inhibition in test [1] (IC50).

Turning to `NCCN1C(=O)SC(CCCc2ccccc2)C1=O` (racemic), the inhibition entry in test [2], in test [3] and in test [4] was “inactive” in each case. Also, the IC50 in test [1] was above 30 µM.

In turn, `NCCN1C(=O)S/C(=C\CCc2ccc([N+](=O)[O-])cc2)C1=O` displayed an IC50 in test [1] above 30 µM.

Turning to `NCCN1C(=O)S/C(=C\CCc2ccc(S(N)(=O)=O)cc2)C1=O`, the concentration for half-maximal inhibition (IC50) in test [1] was above 30 µM.

Regarding `CC/C=C1\SC(=O)N(CCN)C1=O`, the half-inhibitory concentration (IC50) in test [1] was above 30 µM.

Take `NCCN1C(=O)S/C(=C\CCc2cccc([N+](=O)[O-])c2)C1=O`: half-maximal inhibition in test [1] (IC50) required 24.4 µM.

`CS(=O)(=O)Nc1ccc(CC/C=C2\SC(=O)N(CCN)C2=O)cc1` registered an IC50 in test [1] above 30 µM.

Compound `NCCN1C(=O)S/C(=C\CCc2ccc3[nH]ccc3c2)C1=O` came in with an IC50 in test [1] of 27.7 µM.

On to `NCCN1C(=O)S/C(=C\CCc2cccnc2)C1=O`, for which, in test [1], the half-maximal inhibitory concentration (IC50) was above 30 µM.

Regarding `CCOc1cccc(CC/C=C2\SC(=O)N(CCN)C2=O)c1`, in test [1], 10 µM corresponded to half-maximal inhibition (IC50).

Turning to `O=C1S/C(=C\CCc2ccccc2)C(=O)N1CCO`, the IC50 in test [1] stood at 11.3 µM.

With `NC(=O)c1[nH]cnc1N`, the “growth inhibition (GI)” value in test [5] was “inactive”.

Regarding `O=C1S/C(=C\CCc2ccccc2)C(=O)N1CCN1CCOCC1`, the IC50 in test [1] is above 30 µM.

For `O=C(NOCC1CC1)c1ccc(F)c(F)c1Nc1ccc(I)cc1Cl`, the result in test [6] and in test [7] was Active.

In turn, `CCOc1ccccc1CC/C=C1\SC(=O)N(CCN)C1=O` had an IC50 in test [1] of 11.3 µM.

The compound `COc1ccc(CC/C=C2\SC(=O)N(CCN)C2=O)cc1` displayed a half-maximal inhibitory concentration (IC50) in test [1] of 9.4 µM.

With `CCOc1ccc(CC/C=C2\SC(=O)N(CCN)C2=O)cc1`, the half-inhibitory concentration (IC50) in test [1] is 9.6 µM.

With `NCCN1C(=O)S/C(=C\CCC2CC2)C1=O`, half-maximal inhibition in test [1] (IC50) was put at 14.1 µM.

Regarding `NCCN1C(=O)S/C(=C\CCc2ccccc2)C1=O`, the inhibition entry in test [2], in test [3] and in test [4] was “inactive” throughout. This compound showed an IC50 in test [1] of 10.4 µM.

In test [1], `NCCN1C(=O)S/C(=C\CCc2c[nH]c3ccccc23)C1=O` had an IC50 of 29.5 µM.

`NCCN1C(=O)c2ccc(Cc3ccccc3)cc2C1=O` returned an IC50 in test [1] above 30 µM.

One may read the IC50 as the point on the concentration scale where inhibition reaches its midpoint.
